Source: ChEMBL document CHEMBL1153860, “Design, synthesis and structure-activity relationships of antiproliferative 1,3-disubstituted urea derivatives” (Eur J Med Chem, 2009)
pIC50: −log10 of the molar value.

Key:
KB = experiment: Antiproliferative activity against human KB cells after 48 hrs by MTT assay; type: functional, cell-based
Outline: (§1)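 Cells seeded at 7 × 10³/well and grown for 24 h. Exponentially growing cells were then exposed for 48 h to final concentrations of 0.1–100. MTT was added for 4 h, followed by 10% SDS in 0.01 N HCl at 37 °C for 18 h, and absorbance was read at 570 nm. Survival was expressed as % of untreated cells. IC50 was taken from six-well replicates in at least two independent experiments.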

[1] = Antiproliferative activity against human L02 cells after 48 hrs by MTT assay; type: cell-based; conditions: L02, 48 h; outline: as §1

pIC50 (KB) | SMILES | pIC50 [1]
4.31 | CCOC(=O)N1CCC(N(Cc2ccc(O)cc2)C(=O)N(C)C)CC1 | 
4.48 | CN(C)C(=O)N(Cc1ccco1)Cc1cc(Br)ccc1O | 
4.61 | CCOC(=O)N1CCC(N(Cc2cc(Br)ccc2O)C(=O)N(C)C)CC1 | 
5.32 | CN(C)C(=O)N(CCN1CCOCC1)Cc1cc([N+](=O)[O-])ccc1O | 4.59
5.05 | CN(C)C(=O)N(CCCN1CCOCC1)Cc1cc(Br)ccc1O | 4.07
6.28 | CN(C)C(=O)N(CCCN1CCOCC1)Cc1ccc([N+](=O)[O-])cc1 | 4.07
5.37 | CN(C)C(=O)N(CCN1CCOCC1)Cc1ccc(O)cc1 | 4.09
4.76 | CN(C)C(=O)N(Cc1ccc([N+](=O)[O-])cc1)Cc1ccco1 | 
6.38 | COc1cc([C@@H]2c3cc4c(cc3[C@@H](O[C@@H]3O[C@@H]5CO[C@@H](C)O[C@H]5[C@H](O)[C@H]3O)[C@H]3COC(=O)[C@H]23)OCO4)cc(OC)c1O [ETOPOSIDE] | 4.89
4.59 | CCOC(=O)N1CCC(N(Cc2cc(Cl)ccc2O)C(=O)N(C)C)CC1 | 
5.54 | CN(C)C(=O)N(CCCN1CCOCC1)Cc1ccc(O)cc1 | 3.96
7.05 | CN(C)C(=O)N(CCN1CCOCC1)Cc1cccc([N+](=O)[O-])c1 | 3.81
5.14 | CN(C)C(=O)N(CCN1CCOCC1)Cc1cc(Br)ccc1O | 4.68
4.62 | CN(C)C(=O)N(Cc1cccc([N+](=O)[O-])c1)Cc1ccco1 | 
6.12 | CN(C)C(=O)N(CCN1CCOCC1)Cc1ccc([N+](=O)[O-])cc1 | 4.19
4.62 | CCOC(=O)N1CCC(N(Cc2cc([N+](=O)[O-])ccc2O)C(=O)N(C)C)CC1 | 
5.48 | CN(C)C(=O)N(CCCN1CCOCC1)Cc1cc([N+](=O)[O-])ccc1O | 3.90
6.77 | CN(C)C(=O)N(CCCN1CCOCC1)Cc1cccc([N+](=O)[O-])c1 | 3.87
4.28 | CN(C)C(=O)N(Cc1ccc(O)cc1)Cc1ccco1 | 
4.81 | CCOC(=O)N1CCC(N(Cc2cccc([N+](=O)[O-])c2)C(=O)N(C)C)CC1 | 
4.79 | CCOC(=O)N1CCC(N(Cc2ccc([N+](=O)[O-])cc2)C(=O)N(C)C)CC1 | 
4.68 | CN(C)C(=O)N(Cc1ccco1)Cc1cc([N+](=O)[O-])ccc1O | 
4.31 | CN(C)C(=O)N(Cc1ccco1)Cc1cc(Cl)ccc1O | 
5.76 | CN(C)C(=O)N(CCCN1CCOCC1)Cc1cc(Cl)ccc1O | 4.09
5.65 | CN(C)C(=O)N(CCN1CCOCC1)Cc1cc(Cl)ccc1O | 4.09
